High-throughput results from PubChem BioAssay.
The list is not random: actives were taken first. Their share in the collection is about 6%.
HUVEC prolif 384 – blocks proliferation of human endothelial cells; actives 1.1% (n = 86,000); AID 648; viability, % at 10 µM (by protocol); HUVEC proliferation, CellTiter-Glo luminescence, 72 h; active compounds read low;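 active = viability at or below 30%; inactive = viability above 30%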;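 note: 100% = median luminescence of DMSO-only cell control wells on each plate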
Jurkat tox 60K – cytotoxicity toward Jurkat cells; Jurkat E6.1 viability, ATP luminescence, 48 h; inhibition, % at 4 µM; actives 1.2% (n = 56,000); AID 463;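 active = inhibition above the mean inhibition of all tested compounds plus 3 SD, cut at about 28% in these data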
PTK2B oligo ant – antagonists of human Pyk2 oligomerization; z-score (the deposit names both 25 µM and 10 µM); Q293 cells, Pyk2 FERM NanoBiT luminescence; active compounds read low; Q14289; actives 0.83% (n = 99,000);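 active = Z-score of -3 or lower, scaled per plate to the spread of control and sample wells; inactive = z-score above -3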;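 note: negative z-score means lost luminescence so less FERM oligomerization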
Target sequence (Q14289 whole entry, looked up): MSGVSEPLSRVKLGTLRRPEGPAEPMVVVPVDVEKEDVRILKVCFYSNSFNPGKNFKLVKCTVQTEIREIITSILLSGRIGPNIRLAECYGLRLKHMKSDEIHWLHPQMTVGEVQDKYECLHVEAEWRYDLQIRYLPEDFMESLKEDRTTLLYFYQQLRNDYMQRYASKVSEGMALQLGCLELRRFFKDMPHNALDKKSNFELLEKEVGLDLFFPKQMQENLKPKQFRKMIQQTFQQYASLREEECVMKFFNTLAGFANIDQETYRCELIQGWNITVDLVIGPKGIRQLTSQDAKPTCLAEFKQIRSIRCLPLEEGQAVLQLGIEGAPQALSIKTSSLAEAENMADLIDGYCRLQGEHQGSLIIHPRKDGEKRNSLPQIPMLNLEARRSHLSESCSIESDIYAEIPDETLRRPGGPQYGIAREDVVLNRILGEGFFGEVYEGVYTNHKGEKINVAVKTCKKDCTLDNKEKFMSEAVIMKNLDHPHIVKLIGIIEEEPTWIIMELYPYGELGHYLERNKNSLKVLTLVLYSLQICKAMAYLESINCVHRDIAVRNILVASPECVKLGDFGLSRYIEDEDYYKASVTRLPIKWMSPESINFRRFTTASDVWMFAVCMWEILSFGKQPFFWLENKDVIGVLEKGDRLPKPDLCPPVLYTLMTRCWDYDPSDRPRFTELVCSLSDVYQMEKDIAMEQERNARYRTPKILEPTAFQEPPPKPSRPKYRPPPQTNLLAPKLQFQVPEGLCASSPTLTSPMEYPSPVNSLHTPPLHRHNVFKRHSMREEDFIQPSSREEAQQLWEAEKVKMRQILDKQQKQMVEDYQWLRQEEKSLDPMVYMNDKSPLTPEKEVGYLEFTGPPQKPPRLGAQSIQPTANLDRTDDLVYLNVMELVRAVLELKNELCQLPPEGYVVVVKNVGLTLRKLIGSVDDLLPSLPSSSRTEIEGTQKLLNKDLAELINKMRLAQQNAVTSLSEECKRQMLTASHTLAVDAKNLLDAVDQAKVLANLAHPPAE
Fibroblast inh – blocks proliferation of human lung fibroblasts; LL 47 human lung fibroblast viability, ATP luminescence; active compounds read low; viability, % at 10 µM; actives 1.1% (n = 85,000); AID 719;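 active = viability at or below 50% in the single dose screen; inactive = viability above 50%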;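 note: compound exposure lasted 72 h before the ATP readout; 100% = median luminescence of untreated cell-only wells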
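Test system: LL 47 human lung fibroblasts / Quantity: 1,150 cells in each well / Medium: IMEM growth medium with 15% fetal bovine serum / Incubation: 72 h compound exposure at 37 °C after overnight plating / Detection: CellTiter-Glo luminescence measuring cellular ATP / Read-out: % viability versus median cells-only luminescence / Benchmarks: cell-only wells, no compound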
F-actin modifier – modifiers of cytoskeleton assembly; actives 0.18% (n = 91,000); HUVEC TNFa F-actin phalloidin imaging, high content; inhibition, % at 2 µM;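 active = inhibition above the batch mean plus 3 SD and confirmed as a hit by visual image inspection, cut at about 30% in these data, passing the limit was not always enough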
H69AR inhibit – blocks growth of human H69AR lung tumor cells; H69AR lung tumor viability, ATP luminescence, 72 h; active compounds read low; viability, % at 10 µM; actives 6% (n = 85,000); AID 598;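 active = viability at or below 40%; inactive = viability above 40%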;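 note: multidrug resistant small cell line overexpressing MRP-1 efflux transporter; 100% = mean luminescence of untreated control wells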
* marks the source's active call; other numbers are inactive results; · = no result given.

SMILES	HUVEC prolif 384	Jurkat tox 60K	PTK2B oligo ant	Fibroblast inh	F-actin modifier	H69AR inhibit
O=C(NCc1ccco1)C1CC(c2c(Cl)cccc2Cl)=NO1 (centres undefined)	·	·	·	·	7	·
COc1cc(C)c(CNc2ccc(OC)c(OC)c2)cc1C	86	0	·	·	0	36*
CCn1c(SC(C)C(=O)O)nc2sc3c(c2c1=O)CCC3 (centres undefined)	97	·	-0.63	106	·	78
Cc1cc(C)n(-c2nnc(C)n2NS(C)(=O)=O)n1	102	7	-0.04	102	17	103
O=C(c1ccc(Cl)cc1)c1ccc(CN2C(=O)c3ccccc3C2=O)o1	96	·	0.34	103	-18	92
CCCC1CCc2c(sc(NC(=O)OCC)c2C#N)C1 (centres undefined)	56	·	-0.14	84	24	28*
CC(C)=CC(=O)NCc1c(Cl)cccc1-n1cccc1	·	·	0.71	·	0	·
Cc1cc(C)n(Cc2ccc(NC(=O)c3c([N+](=O)[O-])c(C)nn3C)cc2)n1	·	·	1.3	·	5	·
C=CCOC(=O)C1=C(C)NC(SC)=C(C#N)C1c1ccc(OCC)cc1 (centres undefined)	98	0	-3.1*	99	-28	39*
COc1cc(NC(=O)N[C@H](C(=O)O)C(C)C)cc(OC)c1	108	-1	1.2	99	21	99
Cc1sc2ncnc(Sc3nnnn3-c3ccccc3)c2c1C	26*	1	-2.1	10*	24	0.9*
COc1ccc(CCC(=O)N2CCN(C3CCCCC3)CC2)cc1	95	-1	-0.14	17*	-15	91
Cc1ccccc1/C=C1\CCCc2ccccc2C1=O	92	·	-0.77	86	-8	84
COc1ccc(C2CC(=O)C3=C(C2)Nc2ncnn2C3c2ccccc2C)c(OC)c1 (centres undefined)	95	-7	-3.6*	102	·	75
COc1ccc(OC)c(N(CC(=O)Nc2cccnc2)S(=O)(=O)c2ccc(C)cc2)c1	50	·	0.44	59	-3	18*
CCOC(=O)c1[nH]c(C)c(C(=O)Nc2ccc(C)c(F)c2)c1C	73	49*	-0.77	92	·	20*
CN=C(Nc1cc(C)nn1CCC#N)c1ccccc1F	97	4	0.12	102	67*	102
N#CC1=C(N)Oc2cc(N)ccc2C1c1ccc(F)cc1 (centres undefined)	63	·	-1.6	91	·	14*
CCOC(=O)COc1ccc(S(=O)(=O)NCCC2=CCCCC2)cc1	4.4*	-2	1.2	93	11	92
Cn1nnnc1SCC(=O)N1CCN(c2cccc(Cl)c2)CC1	97	·	-0.6	96	12	87
S=C(Nc1ccc(N2CCOCC2)cc1)Nc1ccc2nc(-c3ccco3)c(-c3ccco3)nc2c1	54	·	-1.5	113	-5	33*
CSC1=NC2C(N1)N(C)C(=O)N2C (centres undefined)	104	·	0.79	109	-13	89
Cc1c(C(=O)/C=C/c2cccs2)oc2ccc(F)cc12	85	·	0.12	89	·	21*
O=C(CCl)N(c1ccccc1)c1c[nH]c2ccccc12	6.9*	·	0.07	1.7*	-14	0.4*
CCOc1ccc(S(=O)(=O)n2cnc3cc(C)c(C)cc32)cc1	85	63*	0.88	100	-8	91
SMILES	HUVEC prolif 384	Jurkat tox 60K	PTK2B oligo ant	Fibroblast inh	F-actin modifier	H69AR inhibit
CCC(C)[C@H](Nc1nc(-c2ccccc2)nc2c1oc1ccccc12)C(=O)O (some centres undefined)	69	·	-1.6	106	5	79
COc1cccc(N2CC(O)Cn3c2nc2c3c(=O)n(CCCc3ccccc3)c(=O)n2C)c1 (centres undefined)	95	9	1.4	91	25	107
O=S(=O)(c1cc(-c2nnc(-c3ccc(Br)cc3)o2)ccc1Br)N1CCCCCC1	77	·	1.4	94	4	29*
CCCc1ccc(-c2ccc(F)c(N)c2)nc1	82	60*	-0.18	97	57	78
CCOc1ccc2[nH]c(=O)c(CN(Cc3ccco3)C(=O)c3cccc(F)c3)cc2c1	86	11	0.06	89	10	78
N#CC1=C(N)Oc2n[nH]c(-c3cccs3)c2C1C1C=CCCC1 (centres undefined)	87	·	-1.1	106	-2	88
CSc1nc2c(c(-c3ccc(O)cc3)c1C#N)CCC2	83	9	-1.8	94	-10	26*
O=c1c2ccccc2nc(SCc2ccccc2)n1Cc1ccco1	116	8	-1.1	89	2	93
CCc1nnc(NC(=O)CSc2nc3c(c(=O)n2CC)SC(C)C3)s1 (centres undefined)	118	6	·	99	·	106
CCc1nc2c(sc3nc(N4CCOCC4)c4c(c32)CC(C)(C)OC4)c(=O)o1	90	·	·	99	·	98
CSc1ccccc1NS(=O)(=O)c1ccc2c(c1)OCCO2	98	7	-0.76	104	1	99
COc1nc2ccc(C)cc2cc1-c1noc(-c2ccccc2)n1	·	·	0.96	·	-13	·
Clc1ccc2c(c1)C(N1CCNCC1)Cc1ccccc1S2 (centres undefined)	2.3*	·	0.25	2.4*	-14	2.0*
COc1ccc2nc(-n3c(O)c(C4=c5ccccc5=NC4=O)[nH]c3=S)sc2c1	·	·	-3.2*	·	·	·
N#Cc1c(NC(=O)CCC(=O)O)sc2c1CCCC2	104	·	0.71	92	-7	98
CC(C)c1nnc(SCC(=O)NCCC2=CCCCC2)n1N	98	·	0.08	116	-11	90
COc1ccc(CC(=O)N2CC(C)CC(C)C2)cc1 (centres undefined)	104	·	0.04	95	-1	102
CCc1nnc(NC(=O)CSc2nccn2-c2cc(C)cc(C)c2)s1	78	19	·	99	-11	22*
CCOC(=O)c1c(-c2ccccc2)csc1NC(=O)c1cc2ccccc2oc1=O	·	·	0.42	·	·	·
Cc1ccc(NC(=O)Cn2nnc(-c3ccccc3NC(=O)c3cccs3)n2)cc1	19*	·	-1.3	46*	-3	6.8*
O=C(CN(Cc1ccco1)C(=O)CNS(=O)(=O)c1ccc(Cl)cc1)NCc1ccc(F)cc1	96	-2	0.05	93	-4	87
